Source: PubChem BioAssay
RGS4 inh = RGS4 inhibitors, primary screen, cell-based, HEK293 M3R inducible RGS4, calcium flux; Fluo-4 calcium flux; hits give high values; triggered by carbachol at its EC20; Regulator of G-protein signaling 4 (Homo sapiens), P49798; AID 463165, 2010; B-score at 10 µM; 310,000 tested, 0.45% active;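 active = B-score, a plate-corrected calcium signal, over three deviations above library mean, with baseline fluorescence within five deviations of library mean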;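 also: RGS4 expression induced by doxycycline in cells with stable M3 receptor; B-score is computed from the integrated fluorescence ratio over baseline after carbachol; higher B-score means a larger calcium signal and so more RGS4 inhibition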
Target sequence (P49798 whole entry, looked up): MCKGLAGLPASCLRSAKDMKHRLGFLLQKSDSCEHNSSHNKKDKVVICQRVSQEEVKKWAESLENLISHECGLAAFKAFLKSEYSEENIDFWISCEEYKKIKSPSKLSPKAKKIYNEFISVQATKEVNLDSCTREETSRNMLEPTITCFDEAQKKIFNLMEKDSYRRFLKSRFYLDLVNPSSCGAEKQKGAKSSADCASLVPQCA
MrgX1 antagonist = antagonists of human MrgX1 receptor, primary screen, HEK293 cells, Fluo-4 calcium flux; Mas-related G-protein coupled receptor member X1 (Homo sapiens), Q96LB2; 310,000 tested, 1.3% active; B-score at 10 µM; BAM8-22 antagonism; hits give low values;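 active = calcium-response B-score plate-corrected more than 3 library SD below zero, starting fluorescence within 5 deviations, no agonist response on first addition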;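 also: peak minus trough fluorescence over baseline after final BAM8-22 challenge near maximal dose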
RGS4 pot = RGS4 potentiators or activators, primary screen, cell-based, HEK293 M3R inducible RGS4, calcium flux; B-score at 10 µM; carbachol calcium flux Fluo4; hits give low values; 310,000 tested, 0.92% active;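 active = B-score of the integrated calcium signal more than 4 SD below the library mean, with starting fluorescence not abnormally high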;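 also: negative B-score means reduced calcium response which marks RGS4 activation or potentiation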
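Assay system: Inducible-RGS4 HEK293 cells carrying M3 receptor | Schedule: Compound preincubation 20 min at room temperature before agonist | Signal: Kinetic calcium fluorescence imaging with Fluo4-AM dye, 2 µM | Read-out basis: B score from integrated fluorescence ratio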
MrgX1 allo act = positive allosteric modulators of MrgX1, primary screen, HEK293 cells, Fluo-4 calcium flux. FDSS; hits give high values. B-score at 10 µM. 310,000 tested, 0.63% active. AID 588675, 2011;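 active = plate-corrected calcium response at least 3 library SD above typical, normal starting fluorescence, not activating the receptor alone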;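 also: compound read alongside a low EC10 to EC30 dose of BAM8-22 agonist; peak minus trough fluorescence over baseline measured at the second addition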
Kir21 block = inhibitors of mouse Kir2.1 inward-rectifier potassium channel; Inward rectifier potassium channel 2 (Mus musculus), P35561; HEK293-Kir2.1, FluxOR thallium flux fluorescence; hits give low values; B-score at 10 µM; 310,000 tested, 0.85% active; AID 1672, 2009;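 active = fluorescence ratio B-score at or below minus 3 SD of library scores, with starting-brightness B-score within 2 SD, cut at about -4.2 in these data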;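 also: channel flux triggered by added potassium and thallium sulfate stimulus; B-score of peak minus minimum fluorescence over baseline after thallium stimulus; more negative B-score means stronger Kir2.1 block with less thallium influx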
Target sequence (P35561 whole entry, looked up): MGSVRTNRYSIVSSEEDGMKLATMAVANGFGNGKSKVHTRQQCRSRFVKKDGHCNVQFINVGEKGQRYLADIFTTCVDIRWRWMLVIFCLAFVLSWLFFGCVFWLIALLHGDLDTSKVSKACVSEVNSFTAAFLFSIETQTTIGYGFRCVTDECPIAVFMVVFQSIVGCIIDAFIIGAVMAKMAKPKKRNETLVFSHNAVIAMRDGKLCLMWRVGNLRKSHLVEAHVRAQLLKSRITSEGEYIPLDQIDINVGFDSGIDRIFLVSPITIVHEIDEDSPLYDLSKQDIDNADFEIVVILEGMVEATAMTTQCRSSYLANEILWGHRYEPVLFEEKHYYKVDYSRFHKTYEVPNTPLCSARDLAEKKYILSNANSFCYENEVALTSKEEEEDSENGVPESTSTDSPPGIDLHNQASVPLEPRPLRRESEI
MrgX1 agonist = agonists of human MrgX1 receptor, primary screen, HEK293 cells, Fluo-4 calcium flux; Fluo-4 calcium fluorescence, agonist mode; hits give high values; B-score at 10 µM; 310,000 tested, 0.44% active; AID 588627, 2011;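 active = calcium response B-score plate-corrected fluorescence ratio at least 3 library SD, with starting fluorescence B-score inside 5 SD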
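Test system: Stable human MrgX1 HEK293 cell line | Schedule: Overnight plating before 1 h dye loading | Read-out basis: Baseline-normalised fluorescence change ratio, B-scored | Detection: Kinetic calcium dye fluorescence, Fluo-4 NW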
MrgX1 ag confirm = MrgX1 receptor agonists, duplicate retest, confirmation, HEK293 cells, Fluo-4 calcium flux; shares compounds with MrgX1 agonist; Fluo-4 calcium fluorescence, FDSS; activation, % at 10 µM; 600 tested, 78% active; AID 602412, 2012;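 active = calcium signal rise, corrected for plate position, at least 3 library SD high, with starting brightness within 5 such deviations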
HEK293 Ca flux = nonspecific calcium signal in parental HEK293, confirmation, counter-screen for MrgX1 antagonist project, parental HEK293 cells, Fluo-4 calcium flux; shares compounds with MrgX1 antagonist; Fluo-4 calcium fluorescence, FDSS; fluorescence ratio F(max-min)/F0 at 10 µM; 4,000 tested, 2% active; AID 624111, 2012;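 active = duplicate-averaged calcium fluorescence ratio at least three times the standard deviation of buffer wells, a nonspecific response in parental cells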
HEK293 Ca counter = calcium response in parental HEK293 cells, primary screen, counter-screen for MrgX1 allosteric activator project, cell-based, Fluo-4 calcium flux, duplicate; shares compounds with MrgX1 antagonist; Fluo-4 fluorescence ratio; hits give high values; fluorescence ratio F(max-min)/F0 at 10 µM; 4,000 tested, 0.4% active; AID 624114, 2012;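 active = calcium fluorescence ratio, averaged over duplicates, at least 3 SD of the buffer-well ratio, meaning a nonspecific response in receptor-free cells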;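 also: untransfected parental HEK293 lacking MrgX1 used as counterscreen for MrgX1 allosteric activators; fluorescence change taken during the second addition on a kinetic imager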
HEK293 Ca cntr2 = calcium response in parental HEK293 cells, primary screen, counter-screen for MrgX1 agonist project, cell-based, Fluo-4 calcium flux, duplicate, agonist mode | shares compounds with MrgX1 antagonist | Fluo-4 calcium fluorescence (FDSS); hits give high values | fluorescence ratio F(max-min)/F0 at 10 µM | 4,000 tested, 8.7% active;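 active = calcium fluorescence ratio at least three times the spread of buffer wells, meaning a non-specific response in parental cells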
* hit, by the source's call; i = inactive; · = no result shown. Most compounds without a hit are left out; they make up all but 4.1% or so of the library.

SMILES	RGS4 inh	MrgX1 antagonist	RGS4 pot	MrgX1 allo act	Kir21 block	MrgX1 agonist	MrgX1 ag confirm	HEK293 Ca flux	HEK293 Ca counter	HEK293 Ca cntr2
COc1cccc(N2CCN(C(=O)C3CCN(S(=O)(=O)c4ccc5c(c4)oc(=O)n5C)CC3)CC2)c1	i	i	i	i	-0.22	i	·	·	·	·
O=C(c1ccc(C(F)(F)F)cc1)N1CCN(S(=O)(=O)c2ccc3c(c2)OCCCO3)CC1	i	i	i	i	-0.4	i	·	·	·	·
COC(=O)c1cc(CSC(=N)N)ccc1OCCC(C)C	i	i	i	i	-9.5*	37*	200%*	i	i	i
CCOC(=O)CC(=O)CSc1nc(-c2cccnc2)ccc1C#N	i	i	i	i	-0.3	37*	275%*	i	i	66*
COc1ccc(C(=O)Nc2c3c(nn2-c2cccc(Cl)c2)CS(=O)C3)cc1 (centres undefined)	i	i	i	i	0.02	i	·	·	·	·
Cc1ccc(-n2nc(C)c3c2OC(N)=C(C#N)C3c2ccccc2F)cc1 (centres undefined)	i	i	i	i	-0.39	27*	163%*	i	i	i
O/C(=C\c1ccc2ccccc2n1)c1ccncc1	i	i	i	i	-2.9	64*	355%*	i	i	127*
O=C(Nc1ccccc1)N1CCn2c(nc3ccccc32)C1	i	i	i	i	-0.1	i	·	·	·	·
COc1ccc(C(C)NC(=S)NCc2ccc(F)cc2)cc1 (centres undefined)	i	i	i	i	-5.5	i	·	·	·	·
CNC(=O)NCC12CC3CC(CC(C3)C1)C2	i	i	i	i	-1.9	i	·	·	·	·
CCOc1cc(-c2cc(-c3ccc(C)o3)nc(N)c2C#N)ccc1O	i	i	i	i	0.02	i	·	·	·	·
Cc1cccc2[nH]c3c(N4CCC5(CC4)OCCO5)ncnc3c12	i	i	i	i	-0.07	i	·	·	·	·
N=C(N)SCc1ccc(O)c([N+](=O)[O-])c1	i	i	i	i	0.63	i	·	·	·	·
CN(C)c1nc(N)c(C(=O)N=C(N)N)nc1Cl	i	i	i	i	1	35*	170%*	i	i	i
Cc1cccc(N2CCN(C(=O)COc3cc(=O)n(C)c4ccccc34)CC2)c1C	i	i	i	i	0.79	i	·	·	·	·
Cc1ccccc1C(=O)c1cccn1CC(=O)NCCC1=CCCCC1	i	i	i	i	-0.99	i	·	·	·	·
Cc1ccc(C(=O)NC2CC(C)(C)NC(C)(C)C2)cc1	i	i	i	i	0	i	·	·	·	·
COc1ccc(C(C)=O)cc1CSC(=N)N	i	i	i	i	0.16	47*	240%*	i	i	i
Nc1nc2ccccc2n1Cc1ccc(Cl)c(Cl)c1	i	i	i	i	-4	36*	164%*	i	i	i
Cc1[nH][nH]c(=O)c1C(c1ccc(-c2ccc(F)cc2)o1)c1c(C)[nH][nH]c1=O	i	i	i	i	-5.3*	40*	216%*	i	i	46*
Cc1cc(-c2ccco2)n(CC(=O)NCCCc2ccccc2)n1	i	i	i	i	3.1	i	·	·	·	·
Cc1nn(Cc2ccccc2)c2c1C(c1cccc(Cl)c1)C(C#N)=C(N)O2 (centres undefined)	i	i	i	i	-0.03	35*	174%*	i	i	47*
Cc1ccc(C(=O)O/N=C(\N)c2ccccn2)c(Cl)c1	i	i	i	i	-0.5	i	·	·	·	·
O=C(C1=COCCO1)N(Cc1nnc(-c2ccc(Cl)cc2)o1)C1CC1	i	i	i	i	-0.13	i	·	·	·	·
Cc1ccc2nc(/C(C#N)=C\c3ccc(N4CCOCC4)o3)[nH]c2c1	i	i	i	i	-4.5	68*	i	0.33*	i	i
SMILES	RGS4 inh	MrgX1 antagonist	RGS4 pot	MrgX1 allo act	Kir21 block	MrgX1 agonist	MrgX1 ag confirm	HEK293 Ca flux	HEK293 Ca counter	HEK293 Ca cntr2
O=C(CCCCC(=O)NC1CCCC1)NC1CCCC1	i	i	i	i	2.6	40*	i	i	i	i
Nc1ncnc2c1ncn2C1OC(C(=O)NC2CC2)C(O)C1O (centres undefined)	·	i	·	i	·	30*	100%*	i	i	i
COCCN(CCOC)c1nc(-c2ccccc2)nc2ccccc12	i	i	i	i	-0.08	i	·	·	·	·
Cc1occc1C(=O)NNC(=S)NC(=O)COc1ccc(Cl)cc1Cl	i	i	-9.1*	i	-0.99	71*	193%*	i	i	i
O=C(Oc1ccccc1)c1cccc2cccnc12	i	i	i	i	0	i	·	·	·	·
COc1ccc(N=C(N)SCc2ccccn2)cc1	i	i	i	i	-4.5*	87*	341%*	i	i	92*
CCCc1ccc(C(=O)NC(=O)c2ccccc2O)cc1	i	i	i	i	-0.51	61*	187%*	i	i	64*
CCn1cc(CN2CCC(n3nccc3NC(=O)Cc3ccccc3)CC2)cn1	i	i	i	i	0.08	i	·	·	·	·
COc1ccc(C(=O)NNC(=S)NC(=O)c2cccs2)cc1	i	i	i	i	0.69	122*	339%*	i	i	94*
CN1C(C(=O)NCc2cccs2)=CC(c2ccc(F)cc2)=NS1(=O)=O	i	i	i	i	-0.15	i	·	·	·	·
